# Compound activity as filed in PubChem.
# A selection: hits, their analogues and other compounds. The true share with any hit is near 1.7%.
# HNF4A DNA FP – change in binding of human HNF4 alpha to DNA; activity change, % at 10 µM; actives 0.3% (n = 360,000); HNF4a-FITC DNA binding, fluorescence polarization, 1 h; AID 1224865; P41235; in the data active means activity change above about 30%, passing the limit was not always enough
# IDE inh – inhibits human insulin-degrading enzyme in HEK cells. FAbetaB cleavage, fluorescence polarization. AID 434962. inhibition, % at 5.59 µM. actives 0.41% (n = 320,000). P14735;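 active means percent inhibition above the average of all tested compounds plus 3 SD, set per screening campaign, cut at about 16% in these data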;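 further: IDE supplied by intact live HEK cells; FP after avidin binding of uncleaved biotin substrate so inhibition keeps polarization high; 0% = DMSO wells and 100% = 60 µM reference IDE inhibitor Ii1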
# Rpn11 block – Rpn11 (human) deubiquitinase inhibition; AID 588493; human 26S proteasome, Ub4-pepOG fluorescence polarization; 20S core pre-blocked with epoxomicin; actives 0.59% (n = 360,000); O00487; calls only at 20 µM;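 active means inhibition at 20 µM, scaled to each plate's controls, above about 33%, limit read from the data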
# Target sequence (O00487 whole entry, looked up): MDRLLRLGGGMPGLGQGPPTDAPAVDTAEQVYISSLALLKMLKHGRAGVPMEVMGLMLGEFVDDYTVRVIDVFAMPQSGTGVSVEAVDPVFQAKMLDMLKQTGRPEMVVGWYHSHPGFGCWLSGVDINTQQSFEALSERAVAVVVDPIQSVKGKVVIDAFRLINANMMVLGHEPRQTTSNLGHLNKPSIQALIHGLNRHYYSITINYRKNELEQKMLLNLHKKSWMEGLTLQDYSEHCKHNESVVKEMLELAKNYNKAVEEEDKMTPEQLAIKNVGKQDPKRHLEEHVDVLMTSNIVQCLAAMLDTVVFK
# CSN inh – blocks human CSN-mediated cullin deneddylation; inhibition, % at 12.5 µM; actives 0.38% (n = 360,000); AID 651999; Q92905; Purified CSN, SCF-Nedd8-OG deneddylation, fluorescence polarization;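 active means pattern-corrected inhibition above about 35%, with an unprinted fluorescence ratio check between 0.5 and 1.5, limit read from the data, passing the limit was not always enough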;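 further: 0% = enzyme with substrate and 100% = substrate without enzyme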
# Target sequence (Q92905 whole entry, looked up, one chain of several): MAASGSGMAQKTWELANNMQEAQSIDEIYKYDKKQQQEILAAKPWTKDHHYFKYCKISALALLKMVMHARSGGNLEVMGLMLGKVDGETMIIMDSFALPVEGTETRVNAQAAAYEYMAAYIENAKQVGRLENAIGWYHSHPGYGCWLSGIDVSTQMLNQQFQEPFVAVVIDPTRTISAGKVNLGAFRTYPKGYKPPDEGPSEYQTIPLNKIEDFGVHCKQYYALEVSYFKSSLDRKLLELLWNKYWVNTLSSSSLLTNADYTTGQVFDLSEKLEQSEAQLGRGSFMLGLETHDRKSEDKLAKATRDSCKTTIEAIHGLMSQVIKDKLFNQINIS
#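 Assay system: purified human Csn5 enzyme expressed in HEK293T cells; measure: % inhibition; also added: SCFSkp2-Nedd8OG substrate at 10 nM final; technique: fluorescence polarization; times: reaction 90 min, room temperature; medium: Tris buffer pH 7.5, NaCl, DTT, Tween-20, trehalose, ovalbumin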
# TPT1 inhibitor – inhibitors of Candida albicans tRNA 2'-phosphotransferase TPT1. actives 0.81% (n = 300,000). AID 1962. inhibition, % at 5 µM. recombinant caTPT1, FP RNA substrate dephosphorylation;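 active means inhibition above the mean of all tested compounds plus 3 SD, set per screening campaign, cut at about 24% in these data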;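 further: plate controls were DMSO alone for no effect and ferristatin control at 100 nM for full effect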
# IDE act – IDE (human) activation, cell-based | P14735 | HEK cells, FAbeta-B cleavage, fluorescence polarization; 0% vehicle, 100% cell-free pure enzyme wells | activation, % at 5.96 µM | actives 0.073% (n = 340,000);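 active means activation above the mean of all tested compounds plus 3 SD, set per screening campaign, cut at about 17% in these data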
# IDE cell inh cf – cellular human IDE inhibition, confirmation | HEK cells, FAbetaB cleavage, fluorescence polarization | actives 51% (n = 1,200) | AID 435028 | inhibition, % at 5.59 µM | shares compounds with IDE inh;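 active means mean inhibition across triplicate wells above the cutoff set by the earlier primary insulin-degrading enzyme screen, cut at about 16% in these data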;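 further: 0% = DMSO wells and 100% = 60 µM reference IDE inhibitor Ii1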
# HEK cytotox – HEK cell cytotoxicity, counter-screen for IDE inhibitors | shares compounds with IDE inh | HEK293 cytotoxicity, ATP luminescence | inhibition, % at 5.59 µM | actives 28% (n = 1,200) | AID 449730; in the data active means inhibition above about 22%;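 further: 0% = vehicle wells and 100% = reference cytotoxic drug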
# Rpn11 confirm – Rpn11 inhibition confirmation, single concentration; shares compounds with Rpn11 block; AID 602318; actives 29% (n = 1,900); inhibition, % at 20 µM; purified human 26S proteasome, Ub4-pepOG fluorescence polarization; proteasome pretreated with epoxomicin
# MMP-2 counter – blocks human MMP-2, flagging nonselective RPN11 hits | recombinant MMP-2, FRET peptide cleavage fluorescence | inhibition, % at 20 µM | actives 4% (n = 1,900) | shares compounds with Rpn11 block | AID 602330;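 further: human MMP-2 activated beforehand with APMA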
# Thrombin FP – counter-screen for RPN11 inhibitors: inhibition of bovine thrombin. actives 13% (n = 1,900). bovine thrombin cleavage of Ub4-pepOG, fluorescence polarization. shares compounds with Rpn11 block. inhibition, % at 20 µM;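 active means mean inhibition at least 40% at 20 µM, or signal 3 deviations below plate average, so some actives read negative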;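 further: plate controls were thrombin with DMSO for no effect and buffer wells lacking thrombin for full effect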
# An asterisk follows results filed as active; i = inactive; x = no result given; + = active, no number. Unless noted, no stated cut-off is given here; in the data, active means inhibition above about 40%; inactive means the rest.
SMILES,HNF4A DNA FP,IDE inh,Rpn11 block,CSN inh,TPT1 inhibitor,IDE act,IDE cell inh cf,HEK cytotox,others
COc1ccc(C(=O)/C(C#N)=N/Nc2ccccc2[N+](=O)[O-])cc1,2.1,-1.6,i,-11.2,4.6,-2.7,x,x,
CCCCOCCCNc1ncnc2c1[nH]c1ccccc12,-2.2,24.7*,i,2.7,-0.3,-21.3,4.2,72.8*,
O=C1c2cccc3cccc(c23)C(=O)N1c1ccc(O)cc1,8.9,1.2,i,8.4,-5.3,-0.3,x,x,
COc1cc(/C=C/c2nc3ccccc3s2)cc(OC)c1O,10.3,141.7*,+,8.2,16.1,-101.4,102.8*,15.6,Rpn11 confirm=3.9;MMP-2 counter=-18.8;Thrombin FP=9.8
CC(=O)c1c(C)[nH]c(C(=O)CSc2nc3ccccc3c(=O)n2CCCN2CCOCC2)c1C,-2.3,9.7,i,0.8,2.9,1.6,x,x,
O=C(Nc1cc(Cl)ccc1Cl)c1cc(-c2ccco2)on1,10.6,-0.6,i,4.8,9.1,-3.0,x,x,
CS(=O)(=O)NN1C(=O)c2ccccc2NC1c1cccc(O)c1 (configuration not stated),-5.8,6.4,i,-2.6,-5.4,-3.7,x,x,
N#CCc1ccc(Oc2ncc(C(F)(F)F)cc2Cl)cc1,0.9,5.1,i,-8.0,0.3,5.4,x,x,
Cc1cccc(NC(=O)c2sc3nc(-c4ccccc4)cn3c2C)n1,15.1,17.5*,+,15.2,18.1,-11.1,10.8,29.4*,Rpn11 confirm=8.6;MMP-2 counter=-29.2;Thrombin FP=-7.3
O=c1[nH]oc2cc(Cl)ccc12,0.2,16.7*,i,-4.7,-2.2,3.9,7.4,4.4,
COc1ccc(-c2nnc(Nc3nc4c(OC)cccc4s3)o2)cc1,-14.1,24.4*,i,123.3,-8.7,-14.7,18.8*,8.0,
CCOc1ncccc1C(=O)OCC(=O)Nc1cc(S(=O)(=O)N2CCCCC2)ccc1Cl,-1.9,x,i,-3.2,x,1.4,x,x,
CCOCCCNc1ncnc2c1[nH]c1ccccc12,-1.1,21.2*,i,-5.2,-1.3,-6.9,7.5,37.6*,
Cc1cc(C(=O)N/N=C/c2ccc(C)s2)n[nH]1,-1.3,1.4,i,-2.1,-2.2,-2.4,x,x,
COc1ccc(CNC(=S)Nc2cc(C)cc(C)c2)cc1,1.4,0.9,i,6.0,-7.2,1.9,x,x,
COc1ccc2[nH]c3c(=O)n(/N=C/c4ccc(OC)c(CN5CCCC5)c4)c(C)nc3c2c1,7.1,17.4*,+,62.5*,3.0,-8.7,4.7,13.3,Rpn11 confirm=90.1*;MMP-2 counter=-53.9;Thrombin FP=-4.2
CC(NC(=O)c1ccc(N(C)C)c([N+](=O)[O-])c1)c1ccc(-n2ccnc2)cc1 (configuration not stated),2.8,19.1*,i,1.8,-0.2,-4.0,8.0,11.6,
O=c1c2cc(F)ccc2sn1-c1ccc(F)cc1,1.2,34.8*,i,-0.9,x,-21.8,18.3*,42.1*,
COc1cccc(/C=N/n2c(SC)nnc2-c2ccccc2)c1O,2.8,25.1*,i,-1.8,-1.5,-34.2,39.5*,27.3*,
CCC(C)(C)n1nnnc1C(c1ccc2ncccc2c1)N1CCN(c2nc3ccccc3s2)CC1 (configuration not stated),3.3,18.1*,i,1.7,-1.3,-9.7,10.7,25.9*,
COc1ccc(NC(=S)Nc2ccc3nc(C)c(C)nc3c2)cc1,-1.3,4.1,i,2.4,-1.2,-2.4,x,x,
COc1cc(C=C(c2nc3ccccc3s2)c2nc3ccccc3s2)ccc1O,-3.1,27.0*,+,13.7,10.8,-43.5,58.5*,12.9,Rpn11 confirm=4.8;MMP-2 counter=-27.7;Thrombin FP=3.7
COc1ccc(N(CC(=O)N2CCN(c3ccc(Cl)cc3)CC2)S(=O)(=O)c2c(C)n[nH]c2C)cc1,0.8,18.5*,i,4.9,-0.5,-15.5,7.6,19.2,
O=C(C1CCC1)N1CCN(c2ccnc3cc(Cl)ccc23)CC1,1.0,21.3*,i,-1.1,-1.4,-25.1,17.9*,14.5,
O=C(NNC1=Nc2cccc3cccc1c23)c1ccccc1Br,3.3,16.4*,+,-0.7,-1.2,-8.9,5.0,18.7,Rpn11 confirm=0.8;MMP-2 counter=-20.9;Thrombin FP=4.4
SMILES,HNF4A DNA FP,IDE inh,Rpn11 block,CSN inh,TPT1 inhibitor,IDE act,IDE cell inh cf,HEK cytotox,others
COc1cc(/C=C2\SC(=Nc3ccc(O)cc3)NC2=O)cc(OC)c1O,8.1,128.2*,+,11.0,16.9,-65.4,152.2*,19.2,Rpn11 confirm=5.5;MMP-2 counter=0.4;Thrombin FP=7.9
C#CCN1C(=O)S/C(=C\c2ccc(N3CCOCC3)cc2C)C1=O,-8.8,0.4,i,-15.0,10.2,-2.8,x,x,
O=C(N/N=C\c1ccccc1F)c1ccc(-c2ccccc2)cc1,-2.6,x,i,0.3,x,-6.4,x,x,
Cc1cccc(C)c1NC(=O)CCCCCC1NC(=O)NC1C (configuration not stated),-0.8,22.3*,i,1.2,-0.5,-42.5,1.4,7.2,
O=C(O)c1ccccc1NS(=O)(=O)c1cccc(-n2sc3ccccc3c2=O)c1,-1.7,90.2*,i,3.3,5.0,-20.1,73.0*,1.2,
Cc1nc(SCC(=O)Nc2cc(S(=O)(=O)N3CCOCC3)ccc2Cl)nc(C)c1C,-1.3,1.3,i,3.1,x,-1.1,x,x,
CCn1c(SCC(=O)Nc2nc(-c3ccc(C)cc3)cs2)nnc1-c1ccccc1,1.3,16.2*,i,1.7,-3.5,-13.2,6.4,20.6,
O=C(c1cccs1)N(c1ccc(F)cc1)C1C=CS(=O)(=O)C1 (configuration not stated),0.4,5.3,i,11.8,-0.6,4.5,x,x,
